The target of data set [1] is T1, Histone deacetylase (Homo sapiens) (UniProt Q13547+O15379+Q9UBN7+Q92769+Q9UQL6+Q8WUI4+Q9BY41+Q96DB2+P56524+Q9UKV0+Q969S8). Description: Inhibition of HDAC in human HL-60 cells assessed as increase in H3 histone acetylation at 10 uM after 24 hrs by Western blot anlaysis. The format is cell-based. The procedure, abridged:
(§1)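 Caged compound coated on angioplasty balloon at 3.0ug/mm2. Balloon either exposed to 365 nm UV (65mW, 4 min) or left unexposed, then compound eluted. HL60 cells (RPMI-1640, 10% heat-inactivated FCS, 37 °C, 5% CO2) treated with eluate at 10.0 µM for 24 h, then PBS-washed. Histones acid-extracted (H2SO4, acetone precipitation), quantified by Bradford. 25 µg per lane run on 15% SDS-PAGE and transferred to PVDF. Blocked in 5% milk, probed overnight at 4 °C with anti-acetyl histone H3, detected with HRP anti-rabbit IgG (1:1000). Untreated cells as control.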

The next data set relates to HUVEC. Description: Cytotoxicity against HUVEC at 1.0 mmol/L after 24 hrs by trypan blue staining based assay. It counts as cell-based. To be noted: human, 1000 µM. Summed up:
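HUVECs (pooled donor) grown in Medium-199 with 20% FCS, endothelial cell growth factor and heparin, 37 °C, 5% CO2. Agents dissolved in 100% DMSO and added at final 1.0 mmol/L for 24 h. Viability scored by 0.4% trypan blue exclusion right after culture, relative to viable count at start. Untreated cells as control. At least 3 repeats, averaged.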

Data set [2] can be described thus: Drug metabolism assessed as photolysis by measuring parent compound at 4.26 mM using MeCN and Water (1:3) as solvent system measured upon irradiation with 8-Watt UV365nm light after 60 mins by HPLC analysis. Conditions: MeCN and water (1:3) solvent system, read-out: Drug metabolism. The format is physicochemical. The procedure, abridged: (§2)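 Caged compound prepared as 4.26 mM solution in MeCN/water (1:3). Irradiated with 8-Watt 365 nm UV lamp. Aliquots taken at 30, 45, 60, 75 and 90 min and analysed by HPLC for remaining caged parent and released hydroxamic acid (identified by m/z). Carboxamide side product tracked by its separate peak.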

For data set [3], the target named is T1, Histone deacetylase (Homo sapiens). Kind of data set: Inhibition of HDAC in human HL-60 cells assessed as increase in H3 histone acetylation at 10 uM under UV irradiation after 24 hrs by Western blot anlaysis. It counts as cell-based. Summed up: as §1
For orientation: Immunoblotting shows a protein as a band on a membrane.

Data set [4] in a line: Drug metabolism assessed as photolysis by measuring parent compound at 85 uM using DMSO, EtOH and water (4:4:92) as solvent system measured upon irradiation with 100mW UV365nm light after 4 mins by HPLC analysis. It counts as physicochemical. To be noted: EtOH and water (4:4:92) solvent system, read-out: Drug metabolism.
Data set [5] can be described thus: Drug metabolism assessed as photolysis by measuring parent compound at 4.26 mM using MeCN and Water (1:3) as solvent system measured upon irradiation with 8-Watt UV365nm light after 45 mins by HPLC analysis. The format is physicochemical. To be noted: MeCN and water (1:3) solvent system, read-out: Drug metabolism. Summed up:
as §2

Data set [6] can be described thus: Drug metabolism assessed as photolysis by measuring parent compound at 85 uM using DMSO, EtOH and water (4:4:92) as solvent system measured upon irradiation with 100mW UV365nm light after 6 mins by HPLC analysis. It counts as physicochemical. To be noted: EtOH and water (4:4:92) solvent system, read-out: Drug metabolism.
Data set [7] in a line: Drug metabolism assessed as photolysis by measuring parent compound at 85 uM using DMSO, EtOH and water (4:4:92) as solvent system measured upon irradiation with 100mW UV365nm light after 2 mins by HPLC analysis. It counts as physicochemical.
A short description of data set [8]: Drug metabolism assessed as photolysis by measuring parent compound at 4.26 mM using MeCN and Water (1:3) as solvent system measured upon irradiation with 8-Watt UV365nm light after 90 mins by HPLC analysis. The format is physicochemical. To be noted: MeCN and water (1:3) solvent system, read-out: Drug metabolism. The procedure, abridged: as §2
A short description of data set [9]: Drug metabolism assessed as photolysis by measuring parent compound at 4.26 mM using MeCN and Water (1:3) as solvent system measured upon irradiation with 8-Watt UV365nm light after 75 mins by HPLC analysis. It counts as physicochemical. To be noted: MeCN and water (1:3) solvent system, read-out: Drug metabolism. Summed up:
as §2

A short description of data set [10]: Drug metabolism assessed as photolysis by measuring parent compound at 4.26 mM using MeCN and Water (1:3) as solvent system measured upon irradiation with 8-Watt UV365nm light after 30 mins by HPLC analysis. The format is physicochemical. Conditions: MeCN and water (1:3) solvent system, read-out: Drug metabolism. Summed up: as §2

Consider 3 molecules from ChEMBL document CHEMBL4725264, “Synthesis and biological evaluation of a novel photo-activated histone deacetylase inhibitor” (Bioorg Med Chem Lett, 2020).

Structures are written as SMILES. Activity calls are given as the source filed them. The calls are words filed in the database; no cut-off is given here.

Consider `CS(=O)(=O)Nc1cccc(-c2ccc(C(=O)NO)cc2)c1`, for which the inhibition result in data set [1] is “Active”. The Activity result with HUVEC is recorded as “Toxic”.

Take `CC(=O)O[C@H]1C(=O)[C@@]2(C)[C@H]([C@H](OC(=O)c3ccccc3)[C@]3(O)C[C@H](OC(=O)[C@H](O)[C@@H](NC(=O)c4ccccc4)c4ccccc4)C(C)=C1C3(C)C)[C@]1(OC(C)=O)CO[C@@H]1C[C@@H]2O` [PACLITAXEL]: the Activity entry in the data set with HUVEC is on record as “Toxic”.

For `COc1cc(C(C)ONC(=O)c2ccc(-c3cccc(NS(C)(=O)=O)c3)cc2)c([N+](=O)[O-])cc1OCCCC(=O)O` (centres undefined), in [2], the remaining at 1 h, 4260 µM stood at 8.4%. In data set [1], the inhibition entry is “inactive”. The inhibition result in [3] is “Active”. In addition, the remaining at 4 min, 85 µM in [4] stood at 11.1%. Moreover, the remaining at 0.75 h, 4260 µM in data set [5] came to 18%. In [6], the remaining at 0.1 h, 85 µM turned out to be 8.2%. In [7], the Drug metabolism was 28.9%. Also, in the data set on HUVEC, the Activity entry is reported as “Non-Toxic”. Also, the remaining at 1.5 h, 4260 µM in data set [8] turned out to be 0.7%. Also, the remaining at 1.25 h, 4260 µM in data set [9] turned out to be 2.4%. Also, in [10], the remaining at 0.5 h, 4260 µM stood at 53.3%.
